# Experiments:
# [1] = test system: Human immunodeficiency virus; assay: Antiviral activity against […] HIV HXB2 with reverse transcriptase […]/Tyr181Cys mutation in human MT4 cells assessed as protection against virus-induced cell death after 5 days by MTT assay; assay type: functional, organism-based; details: Human immunodeficiency virus 1, MT4, 120 h
# [2] = test system: Human immunodeficiency virus; assay: Antiviral activity against wild type HIV HXB2 in human MT4 cells assessed as protection against virus-induced cell death after 5 days by MTT assay; assay type: functional, organism-based; details: Human immunodeficiency virus 1, MT4, 120 h
# [3] = target: Human immunodeficiency virus type 1 reverse transcriptase (Human immunodeficiency virus 1, UniProt Q72547); assay: Inhibition of RNA-dependent DNA polymerase activity of wild type HIV1 reverse transcriptase by SPA
# [4] = target: Human immunodeficiency virus type 1 reverse transcriptase (Human immunodeficiency virus 1, UniProt Q72547, K103N/Y181C); assay: Inhibition of RNA-dependent DNA polymerase activity of HIV1 reverse transcriptase Lys103Asn/Tyr181Cys mutant by SPA
# [5] = test system: Human immunodeficiency virus; assay: Antiviral activity against wild type HIV HXB2 in human MT4 cells assessed as protection against virus-induced cell death after 5 days by MTT assay in presence of 40% human serum; assay type: functional, organism-based; details: Human immunodeficiency virus 1, MT4, 120 h
# [6] = test system: Human immunodeficiency virus; assay: Antiviral activity against NNRTI-resistant HIV HXB2 with reverse transcriptase 190S mutation in human MT4 cells assessed as protection against virus-induced cell death after 5 days by MTT assay; assay type: functional, organism-based; details: Human immunodeficiency virus 1, MT4, 120 h
# Outline: (§1)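 MT4 cells in log-phase growth (2 × 10⁶) infected with HXB2-strain HIV at 0.0001 infectious units/cell for 1 h at 37 °C, washed in PBS, then plated at 3.5 × 10⁴ cells/well. Serial 2-fold dilutions, four replicates, final 625-1.22 nM, in RPMI 1640/10% FCS. Incubated 5 days at 37 °C, 5% CO₂. MTT added for 2 h, absorbance read at 540/690 nm. % protection vs uninfected and virus controls; IC50 taken from plot against log concentration.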
# [7] = test system: Human immunodeficiency virus; assay: Antiviral activity against NNRTI-resistant HIV HXB2 with reverse transcriptase 100I mutation in human MT4 cells assessed as protection against virus-induced cell death after 5 days by MTT assay; assay type: functional, organism-based; details: Human immunodeficiency virus 1, MT4, 120 h; outline: as §1
# [8] = test system: Human immunodeficiency virus; assay: Antiviral activity against NNRTI-resistant HIV HXB2 with reverse transcriptase 101E mutation in human MT4 cells assessed as protection against virus-induced cell death after 5 days by MTT assay; assay type: functional, organism-based; details: Human immunodeficiency virus 1, MT4, 120 h; outline: as §1
# [9] = test system: Human immunodeficiency virus; assay: Antiviral activity against NNRTI-resistant HIV HXB2 with reverse transcriptase 225H mutation in human MT4 cells assessed as protection against virus-induced cell death after 5 days by MTT assay; assay type: functional, organism-based; details: Human immunodeficiency virus 1, MT4; outline: as §1
# [10] = test system: Human immunodeficiency virus; assay: Antiviral activity against NNRTI-resistant HIV HXB2 with reverse transcriptase 103N mutation in human MT4 cells assessed as protection against virus-induced cell death after 5 days by MTT assay; assay type: functional, organism-based; details: Human immunodeficiency virus 1, MT4, 120 h; outline: as §1
# [11] = test system: Human immunodeficiency virus; assay: Antiviral activity against NNRTI-resistant HIV HXB2 with reverse transcriptase 106A mutation in human MT4 cells assessed as protection against virus-induced cell death after 5 days by MTT assay; assay type: functional, organism-based; details: Human immunodeficiency virus 1, MT4, 120 h; outline: as §1
# [12] = test system: Human immunodeficiency virus; assay: Antiviral activity against NNRTI-resistant HIV HXB2 with reverse transcriptase 138K mutation in human MT4 cells assessed as protection against virus-induced cell death after 5 days by MTT assay; assay type: functional, organism-based; details: Human immunodeficiency virus 1, MT4, 120 h; outline: as §1
# [13] = test system: Human immunodeficiency virus; assay: Antiviral activity against NNRTI-resistant HIV HXB2 with reverse transcriptase 188H mutation in human MT4 cells assessed as protection against virus-induced cell death after 5 days by MTT assay; assay type: functional, organism-based; details: Human immunodeficiency virus 1, MT4; outline: as §1
# [14] = test system: Human immunodeficiency virus; assay: Antiviral activity against NNRTI-resistant HIV HXB2 isolate 16 with reverse transcriptase K103, P225 mutation in human MT4 cells assessed as protection against virus-induced cell death after 5 days by MTT assay; assay type: functional, organism-based; details: Human immunodeficiency virus 1, MT4, 120 h
# [15] = test system: Human immunodeficiency virus; assay: Antiviral activity against NNRTI-resistant HIV HXB2 isolate 17 with reverse transcriptase A98, K103, Y181 mutation in human MT4 cells assessed as protection against virus-induced cell death after 5 days by MTT assay; assay type: functional, organism-based; details: Human immunodeficiency virus 1, MT4, 120 h
# [16] = test system: Human immunodeficiency virus; assay: Antiviral activity against NNRTI-resistant HIV HXB2 isolate 20 with reverse transcriptase K103, Y181 mutation in human MT4 cells assessed as protection against virus-induced cell death after 5 days by MTT assay; assay type: functional, organism-based; details: Human immunodeficiency virus 1, MT4, 120 h
# [17] = test system: Human immunodeficiency virus; assay: Antiviral activity against NNRTI-resistant HIV HXB2 isolate 21 with reverse transcriptase K103, V179, Y181 mutation in human MT4 cells assessed as protection against virus-induced cell death after 5 days by MTT assay; assay type: functional, organism-based; details: Human immunodeficiency virus 1, MT4, 120 h
# [18] = test system: Human immunodeficiency virus; assay: Antiviral activity against NNRTI-resistant HIV HXB2 isolate 29 with reverse transcriptase K103, Y181 mutation in human MT4 cells assessed as protection against virus-induced cell death after 5 days by MTT assay; assay type: functional, organism-based; details: Human immunodeficiency virus 1, MT4, 120 h
# [19] = Clearance in rat at 0.5 mg/kg, iv; details: in vivo
# [20] = Clearance in dog at 0.5 mg/kg, iv; details: in vivo
# [21] = Half life in rat at 0.5 mg/kg, iv; details: in vivo
# [22] = Half life in dog at 0.5 mg/kg, iv; details: in vivo
# [23] = Clearance in monkey at 0.5 mg/kg, iv; details: rhesus monkey, in vivo
# [24] = Half life in monkey at 0.5 mg/kg, iv; details: rhesus monkey, in vivo
# [25] = Volume of distribution at steady state in rat at 0.5 mg/kg, iv; details: in vivo, read-out: Vdss
# [26] = Volume of distribution at steady state in dog at 0.5 mg/kg, iv; details: in vivo, read-out: Vdss
# [27] = Volume of distribution at steady state in monkey at 0.5 mg/kg, iv; details: rhesus monkey, in vivo, read-out: Vdss
# [28] = Inhibition of RNA-dependent DNA polymerase activity of HIV1 reverse transcriptase Tyr181Cys mutant by SPA; set-up: species or system Human immunodeficiency virus 1
# Outline: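 Purified recombinant RT (1-3 nM final) with 18nt biotinylated DNA primer (32 nM) on a 47nt RNA template (64 nM). Run 30 min at 30 °C, stopped with EDTA, product captured on streptavidin SPA beads. IC50 by sigmoidal regression.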
# [29] = target: Human immunodeficiency virus type 1 reverse transcriptase (Human immunodeficiency virus 1, UniProt Q72547, K103N); assay: Inhibition of RNA-dependent DNA polymerase activity of HIV1 reverse transcriptase Lys103Asn mutant by SPA
# [30] = test system: Human immunodeficiency virus; assay: Antiviral activity against NNRTI-resistant HIV HXB2 with reverse transcriptase 190A mutation in human MT4 cells assessed as protection against virus-induced cell death after 5 days by MTT assay; assay type: functional, organism-based; details: Human immunodeficiency virus 1, MT4, 120 h; outline: as §1
# [31] = test system: Human immunodeficiency virus; assay: Antiviral activity against NNRTI-resistant HIV HXB2 with reverse transcriptase 108I mutation in human MT4 cells assessed as protection against virus-induced cell death after 5 days by MTT assay; assay type: functional, organism-based; details: Human immunodeficiency virus 1, MT4, 120 h; outline: as §1
# [32] = test system: Human immunodeficiency virus; assay: Antiviral activity against NNRTI-resistant HIV HXB2 with reverse transcriptase 179D mutation in human MT4 cells assessed as protection against virus-induced cell death after 5 days by MTT assay; assay type: functional, organism-based; details: Human immunodeficiency virus 1, MT4, 120 h; outline: as §1
# [33] = test system: Human immunodeficiency virus; assay: Antiviral activity against NNRTI-resistant HIV HXB2 with reverse transcriptase 227L mutation in human MT4 cells assessed as protection against virus-induced cell death after 5 days by MTT assay; assay type: functional, organism-based; details: Human immunodeficiency virus 1, MT4, 120 h; outline: as §1
# [34] = test system: Human immunodeficiency virus; assay: Antiviral activity against NNRTI-resistant HIV HXB2 with reverse transcriptase 236L mutation in human MT4 cells assessed as protection against virus-induced cell death after 5 days by MTT assay; assay type: functional, organism-based; details: Human immunodeficiency virus 1, MT4, 120 h; outline: as §1
# [35] = test system: Human immunodeficiency virus; assay: Antiviral activity against NNRTI-resistant HIV HXB2 with reverse transcriptase 181C mutation in human MT4 cells assessed as protection against virus-induced cell death after 5 days by MTT assay; assay type: functional, organism-based; details: Human immunodeficiency virus 1, MT4, 120 h; outline: as §1
# [36] = test system: Human immunodeficiency virus; assay: Antiviral activity against NNRTI-resistant HIV HXB2 with reverse transcriptase 181I mutation in human MT4 cells assessed as protection against virus-induced cell death after 5 days by MTT assay; assay type: functional, organism-based; details: Human immunodeficiency virus 1, MT4, 120 h; outline: as §1
smiles,measurement,setting,value
N#Cc1cc(Cl)cc(Oc2c(Br)ccc(Cc3n[nH]c4ncccc34)c2F)c1,EC50,[1],12 nM
same,EC50,[2],1 nM
same,IC50,[3],8 nM
N#Cc1cc(Cl)cc(Oc2c(Br)ccc(Cc3n[nH]c4nccnc34)c2F)c1,EC50,[1],> 100 nM
same,EC50,[2],< 25 nM
same,IC50,[4],14 nM
same,IC50,[3],3 nM
Cn1ccc2c(Cc3ccc(Br)c(Oc4cc(Cl)cc(C#N)c4)c3F)n[nH]c2c1=O,EC50,[1],97 nM
same,EC50,[2],4 nM
same,IC50,[4],12 nM
same,IC50,[3],8 nM
N#Cc1cc(Cl)cc(Oc2c(Br)ccc(Cc3n[nH]c4c(N)cccc34)c2F)c1,EC50,[1],84 nM
same,EC50,[2],8 nM
same,IC50,[4],22 nM
same,IC50,[3],24 nM
N#Cc1cc(Cl)cc(Oc2c(Cl)ccc(Cc3n[nH]c4nnccc34)c2F)c1,EC50,[2],1 nM
same,EC50,[5],5 nM
same,EC50,[6],< 1 nM
same,EC50,[7],< 1 nM
same,EC50,[8],2 nM
same,EC50,[9],< 1 nM
same,EC50,[10],< 1 nM
same,EC50,[11],2 nM
same,EC50,[12],2 nM
same,EC50,[13],< 1 nM
same,IC50,[14],3 nM
same,IC50,[15],5 nM
same,IC50,[16],4 nM
same,IC50,[17],3 nM
same,IC50,[18],2 nM
same,clearance,[19],2.9 mL/min/kg
same,clearance,[20],4.6 mL/min/kg
same,half-life,[21],4.2 h
same,half-life,[22],5.6 h
same,clearance,[23],1.3 mL/min/kg
same,half-life,[24],12.2 h
same,Vd,[25],0.91 L/kg
same,Vd,[26],0.99 L/kg
same,Vd,[27],1.21 L/kg
Cc1cc(C#N)cc(Oc2ccc(Cc3n[nH]c4nnccc34)cc2Br)c1,IC50,[28],800 nM
same,IC50,[29],120 nM
same,EC50,[1],> 100 nM
same,EC50,[2],17 nM
N#Cc1cc(Cl)cc(Oc2c(Br)ccc(Cc3n[nH]c4cnccc34)c2F)c1,EC50,[1],18 nM
same,EC50,[2],2 nM
same,IC50,[4],9 nM
same,IC50,[3],5 nM
N#Cc1cc(C#N)cc(Oc2c(Br)ccc(Cc3n[nH]c4nnccc34)c2F)c1,EC50,[1],3 nM
same,EC50,[2],1 nM
N#Cc1cc(Cl)cc(Oc2c(Br)ccc(Cc3n[nH]c4c(C#N)cccc34)c2F)c1,EC50,[1],53 nM
same,EC50,[2],5 nM
same,IC50,[4],15 nM
same,IC50,[3],24 nM
O=C1Nc2ccc(Cl)cc2[C@@](C#CC2CC2)(C(F)(F)F)O1 [EFAVIRENZ],EC50,[5],18 nM
same,EC50,[30],6 nM
same,EC50,[6],> 100 nM
same,EC50,[7],7 nM
same,EC50,[8],12 nM
same,EC50,[9],1 nM
same,EC50,[10],66 nM
same,EC50,[11],6 nM
same,EC50,[31],3 nM
same,EC50,[32],8 nM
same,EC50,[33],1 nM
same,EC50,[34],< 1 nM
same,EC50,[12],2 nM
same,EC50,[13],4 nM
same,EC50,[35],3 nM
same,EC50,[36],2 nM
Cc1cc(C#N)cc(C)c1Oc1nc(Nc2ccc(C#N)cc2)nc(N)c1Br [ETRAVIRINE],IC50,[14],1 nM
same,IC50,[15],14 nM
same,IC50,[16],7 nM
same,IC50,[17],17 nM
same,IC50,[18],3 nM

# From ChEMBL document CHEMBL1140225, “Design of annulated pyrazoles as inhibitors of HIV-1 reverse transcriptase” (J Med Chem, 2008)
